From ChEMBL document CHEMBL1145385, “Functional differences in epigenetic modulators-superiority of mercaptoacetamide-based histone deacetylase inhibitors relative to hydroxamates in cortical neuron neuroprotection studies” (J Med Chem, 2007)
The source made the active and inactive calls. The rule behind the calls is not given here.

molecular target: Histone deacetylase 2 (Homo sapiens, UniProt Q92769); assay: Inhibition of His-tagged HDAC2 expressed in Sf9 cells by fluorescence-based assay
Sequence (Q92769 whole entry): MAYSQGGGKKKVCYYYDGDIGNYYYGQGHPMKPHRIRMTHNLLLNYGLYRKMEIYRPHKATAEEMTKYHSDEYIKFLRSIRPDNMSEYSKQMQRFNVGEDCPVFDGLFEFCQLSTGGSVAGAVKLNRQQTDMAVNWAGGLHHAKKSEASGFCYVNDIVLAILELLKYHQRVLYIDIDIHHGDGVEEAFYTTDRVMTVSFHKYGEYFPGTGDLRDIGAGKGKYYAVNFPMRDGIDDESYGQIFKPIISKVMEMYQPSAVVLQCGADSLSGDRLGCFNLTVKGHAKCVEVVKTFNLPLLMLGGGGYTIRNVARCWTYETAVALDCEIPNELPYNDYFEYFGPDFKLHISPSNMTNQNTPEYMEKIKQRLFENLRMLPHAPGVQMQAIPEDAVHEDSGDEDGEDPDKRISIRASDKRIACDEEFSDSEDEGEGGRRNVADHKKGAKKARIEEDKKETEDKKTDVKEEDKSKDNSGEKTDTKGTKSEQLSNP

Row | Compound | IC50 [µM]
1 | N[C@@H](Cc1c[nH]c2ccccc12)C(=O)Nc1ccccc1-c1ccc(NC(=O)CCCCCCC(=O)NO)cc1 | 0.167
2 | CN(C)c1ccc(C(=O)NCCCCNC(=O)CS)cc1 | > 30
3 | CN(C)c1ccc(NC(=O)NCCCCCCC(=O)NO)cc1 | 0.647
4 | CN(C)c1ccc(CNC(=O)NCCC(=O)NO)cc1 | 0.492
5 | CN(C)c1ccc(C(=O)NCCCNC(=O)CS)cc1 | > 30
6 | N[C@@H](Cc1ccc(O)cc1)C(=O)Nc1ccccc1-c1ccc(NC(=O)CCCCCCC(=O)NO)cc1 | 0.205
7 | O=C(CS)NCCCCCCNC(=O)Nc1ccccc1 | > 30
8 | O=C(CCCCCNC(=O)NC12CC3CC(CC(C3)C1)C2)NO | 1.05
9 | CN(C)c1ccc(C(=O)NCCCCCCNC(=O)CS)cc1 | 4.64
10 | O=C(CCCCCCC(=O)Nc1nc(-c2cccc([N+](=O)[O-])c2)cs1)NO | 0.113
11 | O=C(CS)NCCCCCC(=O)Nc1cccc2cccnc12 | 7.38

molecular target: T1, Protein deacetylase HDAC6 (Homo sapiens, UniProt Q9UBN7); assay: Inhibition of His-tagged HDAC6 expressed in Sf9 cells by fluorescence-based assay
T1 sequence (Q9UBN7 whole entry): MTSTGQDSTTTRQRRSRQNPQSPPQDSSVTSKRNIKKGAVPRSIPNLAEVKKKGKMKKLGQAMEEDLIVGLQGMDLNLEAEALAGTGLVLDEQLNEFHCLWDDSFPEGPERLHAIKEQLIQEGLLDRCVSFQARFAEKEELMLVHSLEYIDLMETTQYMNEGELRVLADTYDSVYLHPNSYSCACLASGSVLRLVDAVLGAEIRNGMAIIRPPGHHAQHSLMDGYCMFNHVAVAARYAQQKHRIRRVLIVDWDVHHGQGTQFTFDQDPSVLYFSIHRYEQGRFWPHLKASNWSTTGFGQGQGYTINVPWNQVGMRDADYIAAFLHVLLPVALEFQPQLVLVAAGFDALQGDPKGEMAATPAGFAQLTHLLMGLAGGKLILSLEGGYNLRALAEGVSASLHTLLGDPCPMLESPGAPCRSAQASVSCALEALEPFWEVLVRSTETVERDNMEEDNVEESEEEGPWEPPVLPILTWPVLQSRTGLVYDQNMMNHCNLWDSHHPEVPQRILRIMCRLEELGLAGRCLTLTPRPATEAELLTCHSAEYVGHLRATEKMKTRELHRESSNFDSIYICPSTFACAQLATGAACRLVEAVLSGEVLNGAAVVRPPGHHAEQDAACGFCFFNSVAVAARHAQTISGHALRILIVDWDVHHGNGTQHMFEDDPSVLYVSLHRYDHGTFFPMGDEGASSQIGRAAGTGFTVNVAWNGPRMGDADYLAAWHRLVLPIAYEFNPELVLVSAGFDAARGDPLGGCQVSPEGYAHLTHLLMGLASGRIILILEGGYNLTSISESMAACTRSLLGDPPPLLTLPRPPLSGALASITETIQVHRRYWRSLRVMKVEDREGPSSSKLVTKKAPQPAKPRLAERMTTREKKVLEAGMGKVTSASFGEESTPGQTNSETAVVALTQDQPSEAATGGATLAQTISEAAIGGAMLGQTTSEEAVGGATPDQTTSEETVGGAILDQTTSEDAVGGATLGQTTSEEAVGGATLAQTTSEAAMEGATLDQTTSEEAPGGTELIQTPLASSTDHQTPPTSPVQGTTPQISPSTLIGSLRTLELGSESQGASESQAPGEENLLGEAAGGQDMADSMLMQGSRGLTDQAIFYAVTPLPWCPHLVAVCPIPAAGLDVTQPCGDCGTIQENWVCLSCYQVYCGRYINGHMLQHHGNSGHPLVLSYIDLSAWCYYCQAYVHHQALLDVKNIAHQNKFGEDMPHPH

Row | Compound | IC50 [µM]
12 | N[C@@H](Cc1c[nH]c2ccccc12)C(=O)Nc1ccccc1-c1ccc(NC(=O)CCCCCCC(=O)NO)cc1 | 0.0054
13 | CN(C)c1ccc(C(=O)NCCCCNC(=O)CS)cc1 | 0.62
14 | CN(C)c1ccc(C(=O)NCCCCCNC(=O)CS)cc1 | 0.114
15 | CN(C)c1ccc(NC(=O)NCCCCCCC(=O)NO)cc1 | 0.0345
16 | CN(C)c1ccc(CNC(=O)NCCC(=O)NO)cc1 | 0.0455
17 | CN(C)c1ccc(C(=O)NCCCNC(=O)CS)cc1 | 0.216
18 | N[C@@H](Cc1ccc(O)cc1)C(=O)Nc1ccccc1-c1ccc(NC(=O)CCCCCCC(=O)NO)cc1 | 0.009
19 | O=C(CS)NCCCCCCNC(=O)Nc1ccccc1 | 2.01
20 | O=C(CCCCCNC(=O)NC12CC3CC(CC(C3)C1)C2)NO | 0.102
21 | CN(C)c1ccc(C(=O)NCCCCCCNC(=O)CS)cc1 | 0.482
22 | O=C(CCCCCCC(=O)Nc1nc(-c2cccc([N+](=O)[O-])c2)cs1)NO | 0.0037
23 | O=C(CS)NCCCCCC(=O)Nc1cccc2cccnc12 | 0.0953

molecular target: Histone deacetylase 1 (Homo sapiens, UniProt Q13547); assay: Inhibition of His-tagged HDAC1 expressed in Sf9 cells by fluorescence-based assay
Sequence (Q13547 whole entry): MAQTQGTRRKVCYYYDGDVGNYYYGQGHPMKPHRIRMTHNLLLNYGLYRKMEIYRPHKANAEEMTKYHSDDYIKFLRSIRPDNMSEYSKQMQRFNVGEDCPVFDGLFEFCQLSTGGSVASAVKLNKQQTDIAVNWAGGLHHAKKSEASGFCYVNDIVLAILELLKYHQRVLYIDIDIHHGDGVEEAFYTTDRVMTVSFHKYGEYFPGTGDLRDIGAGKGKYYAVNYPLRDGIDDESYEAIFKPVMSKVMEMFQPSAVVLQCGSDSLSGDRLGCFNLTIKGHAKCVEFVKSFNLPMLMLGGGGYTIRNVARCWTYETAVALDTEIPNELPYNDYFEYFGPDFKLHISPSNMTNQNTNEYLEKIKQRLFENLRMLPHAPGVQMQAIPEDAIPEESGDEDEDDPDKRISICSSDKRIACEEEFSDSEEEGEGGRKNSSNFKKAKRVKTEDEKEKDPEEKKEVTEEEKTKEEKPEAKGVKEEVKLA

Row | Compound | IC50 [µM]
24 | N[C@@H](Cc1c[nH]c2ccccc12)C(=O)Nc1ccccc1-c1ccc(NC(=O)CCCCCCC(=O)NO)cc1 | 0.0267
25 | CN(C)c1ccc(C(=O)NCCCCNC(=O)CS)cc1 | 11.9
26 | CN(C)c1ccc(C(=O)NCCCCCNC(=O)CS)cc1 | 1.08
27 | CN(C)c1ccc(NC(=O)NCCCCCCC(=O)NO)cc1 | 0.209
28 | CN(C)c1ccc(CNC(=O)NCCC(=O)NO)cc1 | 0.13
29 | CN(C)c1ccc(C(=O)NCCCNC(=O)CS)cc1 | 5.26
30 | N[C@@H](Cc1ccc(O)cc1)C(=O)Nc1ccccc1-c1ccc(NC(=O)CCCCCCC(=O)NO)cc1 | 0.0369
31 | O=C(CS)NCCCCCCNC(=O)Nc1ccccc1 | 10.8
32 | O=C(CCCCCNC(=O)NC12CC3CC(CC(C3)C1)C2)NO | 0.152
33 | CN(C)c1ccc(C(=O)NCCCCCCNC(=O)CS)cc1 | 1.43
34 | O=C(CCCCCCC(=O)Nc1nc(-c2cccc([N+](=O)[O-])c2)cs1)NO | 0.0085
35 | O=C(CS)NCCCCCC(=O)Nc1cccc2cccnc12 | 3.22

tested on: not listed separately; assay: Toxicity against Sprague-Dawley rat neuronal cells at 50 uM; type: cell-based

Row | Compound | Activity
36 | CN(C)c1ccc(C(=O)NCCCNC(=O)CS)cc1 | Non-toxic
37 | O=C(CS)NCCCCCCNC(=O)Nc1ccccc1 | Non-toxic

molecular target: T2, Polyamine deacetylase HDAC10 (Homo sapiens, UniProt Q969S8); assay: Inhibition of His-tagged HDAC10 expressed in Sf9 cells by fluorescence-based assay
T2 sequence (Q969S8 whole entry): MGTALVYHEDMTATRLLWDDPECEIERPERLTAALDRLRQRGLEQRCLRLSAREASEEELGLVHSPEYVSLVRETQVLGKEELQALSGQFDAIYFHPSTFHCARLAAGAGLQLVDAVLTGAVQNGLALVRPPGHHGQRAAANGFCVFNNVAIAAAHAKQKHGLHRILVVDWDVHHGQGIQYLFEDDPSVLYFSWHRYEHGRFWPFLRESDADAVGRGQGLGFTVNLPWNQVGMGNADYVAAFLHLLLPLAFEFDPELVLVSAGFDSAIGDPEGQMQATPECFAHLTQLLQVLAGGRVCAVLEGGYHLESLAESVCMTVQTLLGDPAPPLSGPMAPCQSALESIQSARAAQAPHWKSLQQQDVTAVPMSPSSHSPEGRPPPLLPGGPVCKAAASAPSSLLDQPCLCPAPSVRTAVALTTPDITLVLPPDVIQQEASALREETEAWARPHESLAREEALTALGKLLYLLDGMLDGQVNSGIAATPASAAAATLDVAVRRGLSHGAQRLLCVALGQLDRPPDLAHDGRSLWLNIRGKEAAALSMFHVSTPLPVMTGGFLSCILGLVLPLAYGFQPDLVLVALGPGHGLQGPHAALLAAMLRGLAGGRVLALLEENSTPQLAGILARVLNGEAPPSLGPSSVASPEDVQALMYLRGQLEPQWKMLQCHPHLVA

Row | Compound | IC50 [µM]
38 | N[C@@H](Cc1c[nH]c2ccccc12)C(=O)Nc1ccccc1-c1ccc(NC(=O)CCCCCCC(=O)NO)cc1 | 0.0283
39 | CN(C)c1ccc(C(=O)NCCCCNC(=O)CS)cc1 | 29.7
40 | CN(C)c1ccc(C(=O)NCCCCCNC(=O)CS)cc1 | 1.54
41 | CN(C)c1ccc(NC(=O)NCCCCCCC(=O)NO)cc1 | 0.176
42 | CN(C)c1ccc(CNC(=O)NCCC(=O)NO)cc1 | 0.178
43 | CN(C)c1ccc(C(=O)NCCCNC(=O)CS)cc1 | 8.78
44 | N[C@@H](Cc1ccc(O)cc1)C(=O)Nc1ccccc1-c1ccc(NC(=O)CCCCCCC(=O)NO)cc1 | 0.0421
45 | O=C(CS)NCCCCCCNC(=O)Nc1ccccc1 | > 30
46 | O=C(CCCCCNC(=O)NC12CC3CC(CC(C3)C1)C2)NO | 0.173
47 | CN(C)c1ccc(C(=O)NCCCCCCNC(=O)CS)cc1 | 3.43
48 | O=C(CCCCCCC(=O)Nc1nc(-c2cccc([N+](=O)[O-])c2)cs1)NO | 0.0111
49 | O=C(CS)NCCCCCC(=O)Nc1cccc2cccnc12 | 10.7

tested on: neuronal; assay: Protection against HCA-induced oxidative stress in Sprague-Dawley rat neuronal cells by MTT assay; type: functional, cell-based
Summary of the method: (§1)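 Cortical neurons from E17 Sprague-Dawley rat fetuses, used 24 h after plating, in MEM with 5.5 g/L glucose, 10% fetal calf serum, 2 mM L-glutamine, 100 µM cystine; 5 mM HCA (pH 7.5) added together with compound (10 µM unless stated); viability after 48 h by MTT and calcein-AM/ethidium homodimer-1 staining; mean ± SE of four replicates.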

Row | Compound | Activity
50 | CN(C)c1ccc(C(=O)NCCCNC(=O)CS)cc1 | Dose-dependent effect
51 | O=C(CS)NCCCCCCNC(=O)Nc1ccccc1 | Dose-dependent effect

tested on: neuronal; assay: Protection against HCA-induced oxidative stress Sprague-Dawley rat neuronal cells at 10 uM; type: functional, cell-based; summary of the method: as §1

Row | Compound | Activity
52 | CN(C)c1ccc(C(=O)NCCCCCCNC(=O)CS)cc1 | Active
53 | O=C(CS)NCCCCCC(=O)Nc1cccc2cccnc12 | Active

tested on: Primary neuron; assay: Increase in histone H4 acetylation in Sprague-Dawley rat neurons at 50 uM after 8 hrs; type: functional
Summary of the method: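 Rat primary cortical neurons (fetal Sprague-Dawley, E17) treated 8 h; histones acid-extracted (0.4 N H2SO4) from nuclei, TCA-precipitated, run on 15% SDS gel; immunoblot with acetyl-H4 (1:1000) and total H4 (1:4000) antibodies, 3 h RT, HRP secondary 2 h, enhanced chemiluminescence detection.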

Row | Compound | Activity
54 | CN(C)c1ccc(C(=O)NCCCNC(=O)CS)cc1 | inactive
55 | O=C(CS)NCCCCCCNC(=O)Nc1ccccc1 | inactive
56 | CN(C)c1ccc(C(=O)NCCCCCCNC(=O)CS)cc1 | Active
57 | O=C(CS)NCCCCCC(=O)Nc1cccc2cccnc12 | Active

molecular target: T3, Histone deacetylase 8 (Homo sapiens, UniProt Q9BY41); assay: Inhibition of His-tagged HDAC8 expressed in Sf9 cells by fluorescence-based assay
T3 sequence (Q9BY41 whole entry): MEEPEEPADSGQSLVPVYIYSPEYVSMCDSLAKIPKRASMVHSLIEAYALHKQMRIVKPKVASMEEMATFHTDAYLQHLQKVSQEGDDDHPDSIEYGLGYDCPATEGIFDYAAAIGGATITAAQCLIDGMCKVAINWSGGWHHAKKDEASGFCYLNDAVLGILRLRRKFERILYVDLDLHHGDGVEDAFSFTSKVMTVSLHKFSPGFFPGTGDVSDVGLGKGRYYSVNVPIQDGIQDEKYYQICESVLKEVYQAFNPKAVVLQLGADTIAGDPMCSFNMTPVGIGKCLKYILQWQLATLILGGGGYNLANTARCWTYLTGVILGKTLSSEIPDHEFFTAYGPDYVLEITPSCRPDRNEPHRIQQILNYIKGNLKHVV

Row | Compound | IC50 [µM]
58 | N[C@@H](Cc1c[nH]c2ccccc12)C(=O)Nc1ccccc1-c1ccc(NC(=O)CCCCCCC(=O)NO)cc1 | 1.72
59 | CN(C)c1ccc(C(=O)NCCCCNC(=O)CS)cc1 | > 30
60 | CN(C)c1ccc(C(=O)NCCCCCNC(=O)CS)cc1 | 10.2
61 | CN(C)c1ccc(NC(=O)NCCCCCCC(=O)NO)cc1 | 1.74
62 | CN(C)c1ccc(CNC(=O)NCCC(=O)NO)cc1 | 1.05
63 | CN(C)c1ccc(C(=O)NCCCNC(=O)CS)cc1 | 12.3
64 | N[C@@H](Cc1ccc(O)cc1)C(=O)Nc1ccccc1-c1ccc(NC(=O)CCCCCCC(=O)NO)cc1 | 2.06
65 | O=C(CS)NCCCCCCNC(=O)Nc1ccccc1 | 13.9
66 | O=C(CCCCCNC(=O)NC12CC3CC(CC(C3)C1)C2)NO | 3.41
67 | CN(C)c1ccc(C(=O)NCCCCCCNC(=O)CS)cc1 | 19.1
68 | O=C(CCCCCCC(=O)Nc1nc(-c2cccc([N+](=O)[O-])c2)cs1)NO | 4.09
69 | O=C(CS)NCCCCCC(=O)Nc1cccc2cccnc12 | 6.12
